In the library only some 3.9% were active in any assay of this set; here they are far more common.
TMEM16A act: mouse TMEM16A channel activation, primary screen; HEK293 TMEM16A/YFP-H148Q/I152L, iodide quench fluorescence; hits give low values; B-score at 10 µM; actives 0.3% (n = 340,000); AID 623877;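 active means fluorescence-ratio B-score plate-corrected deviation score at least 3 library SD below zero, with starting fluorescence score within 5 deviations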;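 further: channel opened by trigger with iodide after compound preincubation; score built on the fluorescence ratio of max minus min over baseline; more negative score means more quench and so TMEM16A activation or potentiation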
Target sequence (Q8BHY3 whole entry, looked up): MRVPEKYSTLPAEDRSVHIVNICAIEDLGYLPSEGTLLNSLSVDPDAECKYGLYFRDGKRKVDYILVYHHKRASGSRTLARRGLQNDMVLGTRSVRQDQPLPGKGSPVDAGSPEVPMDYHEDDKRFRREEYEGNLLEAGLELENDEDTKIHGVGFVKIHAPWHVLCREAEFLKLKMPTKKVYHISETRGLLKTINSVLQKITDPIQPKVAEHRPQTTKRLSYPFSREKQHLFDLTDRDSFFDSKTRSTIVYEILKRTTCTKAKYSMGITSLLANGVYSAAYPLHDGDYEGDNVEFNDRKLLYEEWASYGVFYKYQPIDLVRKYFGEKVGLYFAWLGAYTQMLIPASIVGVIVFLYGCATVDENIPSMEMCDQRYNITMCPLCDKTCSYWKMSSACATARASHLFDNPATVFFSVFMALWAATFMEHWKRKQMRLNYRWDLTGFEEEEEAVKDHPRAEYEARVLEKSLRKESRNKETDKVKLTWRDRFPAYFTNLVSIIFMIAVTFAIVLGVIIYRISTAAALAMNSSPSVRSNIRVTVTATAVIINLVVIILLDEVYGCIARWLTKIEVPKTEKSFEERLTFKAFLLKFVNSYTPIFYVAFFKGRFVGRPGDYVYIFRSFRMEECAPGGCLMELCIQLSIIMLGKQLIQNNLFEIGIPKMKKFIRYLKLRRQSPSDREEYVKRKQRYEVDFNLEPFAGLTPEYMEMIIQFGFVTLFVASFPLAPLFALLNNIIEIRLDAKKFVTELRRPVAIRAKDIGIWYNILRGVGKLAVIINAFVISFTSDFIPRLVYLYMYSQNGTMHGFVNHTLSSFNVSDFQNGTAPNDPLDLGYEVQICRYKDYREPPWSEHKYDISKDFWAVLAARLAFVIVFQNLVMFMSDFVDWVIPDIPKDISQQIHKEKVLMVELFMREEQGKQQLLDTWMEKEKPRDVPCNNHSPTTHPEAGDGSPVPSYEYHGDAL
CRFR2-BP antag: blocks CRF-induced signaling of the CRF-BP/CRF-R2 complex. HEK293 CRF-R2/CRF-BP, CRF-induced calcium fluorescence. inhibition, % at 11.8 µM. actives 0.59% (n = 350,000). AID 588475;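 active means inhibition of the ligand-induced calcium signal above about 50% at the single tested concentration, limit read from the data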
TMEM16A inh: inhibitors of mouse TMEM16A calcium-activated chloride channel. Q8BHY3. HEK293 TMEM16A/YFP iodide influx fluorescence, ionomycin. normalized B-score (activity score, 25-100; higher = stronger inhibition) at 10 µM. actives 1.2% (n = 310,000);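 active means ratio plate-corrected score three or more library SD toward inhibition, starting fluorescence score within five deviations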;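 further: score derived from kinetic fluorescence span divided by baseline fluorescence per well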
TAAR1 agonist: agonists of human TAAR1 | actives 0.99% (n = 360,000) | Q96RJ0 | activation, % at 3 µM | CHO RD-HGA16 TAAR1, Fluo-8 calcium fluorescence; vehicle wells 0%, saturating PEA agonist 100%;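 active means activation above the mean activation of all test compounds in the run plus 3 SD, cut at about 38% in these data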
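Test system: RD-HGA16 (CHO) cells co-expressing Gα16 and hTAAR1 | Doses: Single dose, 3 µM | Schedule: 17-24 h seeding, 75 min 37 °C dye, 30 min RT | Evaluation: % activation from peak over basal fluorescence ratio, DMSO-to-PEA scaled | Technique: Kinetic Fluo-8 calcium fluorescence | Benchmarks: Low control DMSO, high control PEA (EC100)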
CRFR2-BP ag: CRF-BP/CRF-R2 complex agonism | HEK293 CRF-R2/CRF-BP, calcium dye fluorescence (FLIPR); percent of saturating CRF peptide response | actives 0.46% (n = 350,000) | activation, % at 13.2 µM;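 active means activation of at least 50%, plus an integration ratio under a set limit after plate pattern correction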;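 further: plate controls were neutral control wells without compound for no effect and CRF at EC100 for full effect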
TAAR1 antag: antagonists of human TAAR1 | Q96RJ0 | CHO RD-HGA16 TAAR1, Fluo-8 calcium fluorescence, antagonist | inhibition, % at 3 µM | actives 1.5% (n = 360,000);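 active means inhibition above a per-plate cutoff, the mean inhibition of test compounds on that plate plus 3 SD, cut at about 49% in these data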;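 further: 0% = DMSO plus EC80 beta-PEA response and 100% = DMSO alone without agonist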
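System: CHO RD-HGA16 cells bearing hTAAR1. Reagent: EC80 β-phenethylamine stimulus. Schedule: seeding 17-24 h prior, 75-min 37 °C, 30-min RT dye loading. Signal: Fluo-8 intracellular calcium dye fluorescence, real-time kinetic reads. Read-out: % inhibition from peak post-agonist over basal fluorescence ratio. Benchmarks: vehicle wells and EC80 agonist wells. Replicates: n of 1.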
Active calls of the source: *; i = inactive; . = no result shown.

SMILES | TMEM16A act | CRFR2-BP antag | TMEM16A inh | TAAR1 agonist | CRFR2-BP ag | TAAR1 antag
O=C(CNC(=O)c1cn2ccccc2n1)Nc1ccc(F)c(F)c1 | i | -4.7 | i | 1.7 | 1.1 | -9.0
COC(=O)C1=C(C)N(Cc2ccccc2)C(=O)N[C@H]1c1cccc(C(F)(F)F)c1 | i | -3.9 | i | 2.9 | -1.7 | 27.4
Cc1ccc(-n2ccnc(SCC(=O)NCCc3ccccc3)c2=O)cc1F | i | -15.1 | i | 37.5* | -1.6 | -36.9
CS(=O)(=O)c1ccc2nc(NC(=O)c3cccc(NS(=O)(=O)c4ccc(F)c(F)c4)c3)sc2c1 | i | -5.3 | i | 6.2 | 4.5 | 51.9*
Cc1cc(C)c(C)c(S(=O)(=O)N2CCC(C(=O)OCC(=O)N3c4ccccc4NC(=O)C3(C)C)CC2)c1C | i | -1.9 | i | 9.8 | 0.2 | 48.7*
CCc1c(-c2ccc(Br)cc2)ncn1Cc1cccc(-c2ccccc2)c1 | . | . | . | 0.7 | . | 6.5
COc1ccccc1-c1nnc(NC(=O)c2ccc(S(=O)(=O)N(C)C)cc2)o1 | i | -20.0 | i | 9.6 | 6.6 | -10.1
Cc1ccc(CNC(=O)C2CCCN(c3nc4ccsc4c(=O)s3)C2)cc1 (stereo not given) | i | -8.5 | i | 0.6 | 3.3 | -18.5
Cc1cc2c(cc1S(=O)(=O)CCC(=O)NC1CCCCC1C)OCC(=O)N2 (stereo not given) | i | -87.1 | i | 0.4 | 83.3* | 1.5
O=C(CSc1nc2ccccc2c(=O)n1Cc1ccco1)c1ccc(F)cc1 | i | -19.5 | i | 10.3 | 5.2 | 49.8*
CC(NCC(=O)Nc1ccccc1C(=O)NC1CC1)c1cccc(Cl)c1 (stereo not given) | i | 66.2* | . | 4.8 | -0.4 | -0.5
Cc1ccccc1S(=O)(=O)Cc1ccc(C(=O)N2CCN(c3ncccn3)CC2)o1 | i | -8.9 | i | 14.1 | -0.3 | 15.0
CC1CC(C)CN(C2CCCCC2NS(=O)(=O)c2ccc(Cl)cc2)C1 (stereo not given) | i | -10.6 | i | 0.6 | 54.8* | -6.2
CCOc1cc(/C=C/c2cccc[n+]2C)ccc1O | i | -51.8 | i | 2.5 | 59.3* | -19.3
CCOc1ccccc1NC(=O)CNS(=O)(=O)c1ccc2nc(C)sc2c1 | i | 11.1 | i | 3.1 | -1.3 | -15.4
Cc1cc(C)c(OCC(=O)Nc2cccc(NC(=O)c3ccco3)c2)c(Br)c1 | i | 22.1 | i | 6.7 | -0.5 | 52.2*
CCOC(=O)C1=CC[C@@H](c2cccc(Br)c2)N(S(=O)(=O)c2ccc(F)cc2)[C@H]1c1cccc(Cl)c1 | . | . | . | 1.0 | . | -38.1
COc1cccc(CN2CC(C(=O)N3CCN(c4ccc(Cl)cc4)CC3)CCC2=O)c1 (stereo not given) | i | 10.8 | i | 0.0 | -0.8 | 1.4
N#Cc1c(N)nc(SC2CCCCC2=O)c(C#N)c1-c1ccco1 (stereo not given) | i | 106.3* | i | 7.1 | 0.9 | 16.6
CN(Cc1nc(-c2cnccn2)no1)CC(O)c1ccccc1 (stereo not given) | i | 2.3 | i | 0.7 | -1.2 | -11.3
O=C(O)c1nn(CC(=O)N2CCC(Cc3ccccc3)CC2)c(=O)c2ccccc12 | i | -8.6 | i | 4.6 | -1.7 | 11.8
O=C(N/N=C/c1cn(-c2ccccc2)nc1-c1cc2ccccc2o1)c1ccncc1 | i | -28.5 | 25* | 6.7 | 0.5 | 48.2
COc1ccc(CCN2CC(C#N)=C3c4cc(OC)c(OC)cc4CCN3C2)cc1OC | i | 27.2 | i | 4.3 | -5.0 | 9.2
CC(=O)Nc1nc(COc2ccc3ccccc3c2)cs1 | i | 3.8 | i | 38.3* | 0.1 | 34.6
Cc1ccc(S(=O)(=O)NCc2ccncc2)cc1C | i | 5.6 | i | 5.1 | 6.5 | 25.8
CCc1c(O)nc(SCC(=O)Nc2ccc(Cl)cc2)n(-c2ccccc2)c1=O | . | -5.2 | . | 5.1 | -1.8 | -26.2
